Measured values from different studies.
Each line is one published result; the experiments were not run side by side.
SLC22A1: Solute carrier family 22 member 1 (SLC22A1, Homo sapiens, UniProt O15245)

The concentration of `CCCCOC(=O)N1CCN(C(=O)[C@H](CP(=O)(O)O)NC(=O)c2cc(N3CC[C@H](OC)C3)nc(-c3ccccc3)n2)CC1` is reported as 2.1 ng/mL (human, plasma; subcutaneous, 16 mg, 24 h, single dose).
For `C=CCn1c(=O)c2cnc(Nc3ccc(N4CCN(C)CC4)cc3)nc2n1-c1cccc(C(C)(C)O)n1`, the concentration was 213 nM (human, plasma; oral, 175 mg, 8 h, single dose).
With `Oc1c(-n2ccnn2)cnn1-c1cc(N2CCOCC2)ncn1` the bioavailability was 61% (female monkey, plasma; oral, 1 mg/kg).
For `CC(=O)OC[C@@]1(C)[C@H]2CC[C@@H]3CN(CC(C)C)[C@@H](C4=CCOC4=O)C[C@H]3[C@]2(C)CC[C@H]1OC(C)=O`, the cell death was 20.7% (MRC5; cell growth or viability, ATP luminescence; 25 µM, 72 h).
`COc1cc(OC)c2c(=O)cc(-c3ccc(Br)cc3)oc2c1-c1c(OC)cc(OC)c2c(=O)cc(-c3ccc(Br)cc3)oc12` gave a CC50 of > 200 µM (HS27; cell growth or viability, MTT; 24 h).
With `C[C@@]12COCO[C@@H]1CC[C@]1(C)[C@@H]2CC[C@@H]2CN(Cc3ccc(F)cc3)[C@@H](C3=CCOC3=O)C[C@H]21` the cell death was -4.3% (MRC5; cell growth or viability, ATP luminescence; 25 µM, 72 h).
`COc1cc(OC)c2c(=O)cc(-c3ccccc3Br)oc2c1` has a CC50 of > 200 µM (HS27; cell growth or viability, MTT; 24 h).
With `CC(C)CCN1C[C@H]2CC[C@@H]3[C@]4(C)COC(C)(C)O[C@@H]4CC[C@@]3(C)[C@@H]2C[C@@H]1C1=CCOC1=O` the cell death was 11.7% (MRC5; cell growth or viability, ATP luminescence; 25 µM, 72 h).
With `COc1ccc(-c2cc(=O)c3c(OC)cc(OC)c(-c4c(OC)cc(OC)c5c(=O)cc(-c6ccc(OC)cc6)oc45)c3o2)cc1` the CC50 was > 200 µM (HS27; cell growth or viability, MTT; 24 h).
For `O=C(O)CSc1nnc(Br)n1-c1ccc(C2CC2)c2ccccc12`, the inhibition was 36% (SLC22A1; transporter uptake, inhibitor; MDCK-II; 3 µM, 5 min).
With `COc1cc(C)c(-c2c(C)cc(OC)c3c(=O)cc(-c4ccccc4Br)oc23)c2oc(-c3ccccc3Br)cc(=O)c12` the CC50 was > 200 µM (HS27; cell growth or viability, MTT; 24 h).
With `CN(C(=O)n1cnc(-c2ccc[n+]([O-])c2)c1)C1CCCCC1` the inhibition was 13% (SLC22A1; transporter uptake, inhibitor; CHO; 1 µg/mL).
